Results reported in ChEMBL document CHEMBL2169847, “New tricks for an old natural product: discovery of highly potent evodiamine derivatives as novel antitumor agents by systemic structure-activity relationship analysis and biological evaluations” (J Med Chem, 2012).
The source made the active and inactive calls. The calls are words filed in the database; no cut-off is given here.

Legend:
[1] = Toxicity in mouse; type: organism-based; conditions: in vivo
Nucleic Acid = test: Induction of DNA intercalation in Escherichia coli pBR322 DNA assessed as induction of supercoiled DNA at 1 ug/ml incubated for 15 mins by electrophoresis based Top1 unwinding assay; type: nucleic-acid assay
In short: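 pBR322 plasmid (0.25 μg) preincubated with 100 μM compound or 1 μg/mL ethidium bromide, 37 °C, 15 min, in Top1 buffer (35 mM Tris-HCl pH 8.0, 72 mM KCl, 5 mM MgCl2, 5 mM DTT, 5 mM spermidine, 0.1% BSA). 5 U Top1 then added for 60 min at 37 °C. Stopped with SDS and proteinase K (50 °C, 20 min), phenol/chloroform extracted, agarose gel.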

SAOS-2 = test: Cytotoxicity against human Saos2 cells incubated for 72 hrs by MTT assay; type: functional; conditions: SAOS-2, 72 h
In short: (§1)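 MTT assay. Cells seeded at 5 × 10³/well and grown 24 h at 37 °C, 5% CO₂. Compounds added at several concentrations in triplicate wells, with 0.1% DMSO control, for 72 h. MTT then added for 4 h, formazan dissolved in DMSO, and absorbance read at 570 nm. GI₅₀ by Logit method; three experiments.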

PC-3 = test: Cytotoxicity against human PC3 cells incubated for 72 hrs by MTT assay; type: functional; conditions: PC-3, 72 h; in short: as §1
[2] = target: DNA topoisomerase 2-alpha (Homo sapiens) (UniProt P11388); test: Inhibition of human Top2alpha assessed as suppression of supercoiled pBR322 DNA relaxation at 50 uM incubated for 30 mins in presence of excess ATP level by electrophoresis method
[3] = target: T1, DNA topoisomerase 1 (Homo sapiens) (UniProt P11387); test: Inhibition of Top1 assessed as suppression of supercoiled pBR322 DNA relaxation measuring appearance of short DNA fragments at 100 uM incubated for 15 mins by electrophoresis method
T1 sequence (whole entry): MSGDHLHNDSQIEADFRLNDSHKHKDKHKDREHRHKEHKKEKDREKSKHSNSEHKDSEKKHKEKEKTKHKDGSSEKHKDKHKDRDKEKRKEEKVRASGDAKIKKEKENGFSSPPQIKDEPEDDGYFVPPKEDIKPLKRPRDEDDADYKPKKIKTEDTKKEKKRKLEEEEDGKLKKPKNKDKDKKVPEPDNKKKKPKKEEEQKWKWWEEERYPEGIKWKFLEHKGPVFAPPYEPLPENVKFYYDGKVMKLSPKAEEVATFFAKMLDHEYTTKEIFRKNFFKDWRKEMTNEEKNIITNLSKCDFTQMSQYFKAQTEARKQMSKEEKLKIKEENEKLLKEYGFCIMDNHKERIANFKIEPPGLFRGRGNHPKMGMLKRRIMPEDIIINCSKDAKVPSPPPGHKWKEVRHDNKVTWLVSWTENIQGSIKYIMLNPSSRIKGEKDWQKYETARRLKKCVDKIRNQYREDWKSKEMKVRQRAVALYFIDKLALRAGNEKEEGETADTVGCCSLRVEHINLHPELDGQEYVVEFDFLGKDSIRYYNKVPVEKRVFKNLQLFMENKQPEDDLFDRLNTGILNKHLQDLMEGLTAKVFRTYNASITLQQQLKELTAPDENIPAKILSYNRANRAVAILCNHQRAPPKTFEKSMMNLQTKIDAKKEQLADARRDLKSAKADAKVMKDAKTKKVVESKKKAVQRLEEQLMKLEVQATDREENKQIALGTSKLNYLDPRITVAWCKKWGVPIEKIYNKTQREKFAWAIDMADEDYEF

HepG2 = test: Cytotoxicity against human HepG2 cells incubated for 72 hrs by MTT assay; type: functional; conditions: HepG2, 72 h; in short: as §1
U2OS = test: Cytotoxicity against human U2OS cells incubated for 72 hrs by MTT assay; type: functional; in short: as §1
[4] = target: DNA topoisomerase 2-alpha (Homo sapiens) (UniProt P11388); test: Inhibition of human Top2alpha assessed as suppression of supercoiled pBR322 DNA relaxation at 50 uM incubated for 30 mins by electrophoresis method
MDA-MB-435 = test: Cytotoxicity against human MDA-MB-435 cells incubated for 72 hrs by MTT assay; type: functional; conditions: MDA-MB-435, 72 h; in short: as §1
HL-60 = test: Cytotoxicity against human HL60 cells incubated for 72 hrs by MTT assay; type: functional; conditions: HL-60, 72 h; in short: as §1
A549 [5] = test: Antitumor activity against human A549 cells xenografted in BALB/C nude mouse assessed as tumor growth inhibition at 1 mg/kg, ip for 13 days measured on 30 to 33 days post implantation; type: functional, organism-based; set-up: dose 1 mg/kg
In short: (§2)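 Cells implanted subcutaneously in right axilla of nude mice; dosing began at tumor volume about 100−300 mm³ (day 17). Randomized, six mice per treatment group and eight controls; ip injection. Tumor volume by caliper, TV = 1/2 × a × b², with body weight every 4 days. Mice sacrificed day 30−33 and tumors removed. Mean SEM, Student's t test versus control.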

HCT-116 = test: Cytotoxicity against human HCT116 cells incubated for 72 hrs by MTT assay; type: functional; conditions: HCT-116, 72 h; in short: as §1
PANC-1 = test: Cytotoxicity against human PANC1 cells incubated for 72 hrs by MTT assay; type: functional; conditions: PANC-1, 72 h; in short: as §1
Mus musculus = test: Toxicity in BALB/C nude mouse xenografted with human A549 cells assessed as reduction in body weight at 1 mg/kg, ip for 13 days measured on 30 to 33 days post implantation; type: organism-based; set-up: dose 1 mg/kg, route intraperitoneal; conditions: in vivo; in short: as §2
A549 [6] = test: Cytotoxicity against human A549 cells incubated for 72 hrs by MTT assay; type: functional; conditions: A549, 72 h; in short: as §1
CNE = test: Cytotoxicity against human CNE cells incubated for 72 hrs by MTT assay; type: functional; in short: as §1
[7] = Cytotoxicity against human KYSE-150 cells incubated for 72 hrs by MTT assay; type: functional; conditions: KYSE-150, 72 h; in short: as §1
ZR-75-30 = test: Cytotoxicity against human ZR75-30 cells incubated for 72 hrs by MTT assay; type: functional; conditions: ZR-75-30, 72 h; in short: as §1
[8] = target: T1, DNA topoisomerase 1 (Homo sapiens); test: Inhibition of Top1 assessed as suppression of supercoiled pBR322 DNA relaxation measuring appearance of short DNA fragments at 500 uM incubated for 15 mins by electrophoresis method

DNA topoisomerase 2-alpha (Homo sapiens), sequence (P11388 whole entry, the tested form may be a part): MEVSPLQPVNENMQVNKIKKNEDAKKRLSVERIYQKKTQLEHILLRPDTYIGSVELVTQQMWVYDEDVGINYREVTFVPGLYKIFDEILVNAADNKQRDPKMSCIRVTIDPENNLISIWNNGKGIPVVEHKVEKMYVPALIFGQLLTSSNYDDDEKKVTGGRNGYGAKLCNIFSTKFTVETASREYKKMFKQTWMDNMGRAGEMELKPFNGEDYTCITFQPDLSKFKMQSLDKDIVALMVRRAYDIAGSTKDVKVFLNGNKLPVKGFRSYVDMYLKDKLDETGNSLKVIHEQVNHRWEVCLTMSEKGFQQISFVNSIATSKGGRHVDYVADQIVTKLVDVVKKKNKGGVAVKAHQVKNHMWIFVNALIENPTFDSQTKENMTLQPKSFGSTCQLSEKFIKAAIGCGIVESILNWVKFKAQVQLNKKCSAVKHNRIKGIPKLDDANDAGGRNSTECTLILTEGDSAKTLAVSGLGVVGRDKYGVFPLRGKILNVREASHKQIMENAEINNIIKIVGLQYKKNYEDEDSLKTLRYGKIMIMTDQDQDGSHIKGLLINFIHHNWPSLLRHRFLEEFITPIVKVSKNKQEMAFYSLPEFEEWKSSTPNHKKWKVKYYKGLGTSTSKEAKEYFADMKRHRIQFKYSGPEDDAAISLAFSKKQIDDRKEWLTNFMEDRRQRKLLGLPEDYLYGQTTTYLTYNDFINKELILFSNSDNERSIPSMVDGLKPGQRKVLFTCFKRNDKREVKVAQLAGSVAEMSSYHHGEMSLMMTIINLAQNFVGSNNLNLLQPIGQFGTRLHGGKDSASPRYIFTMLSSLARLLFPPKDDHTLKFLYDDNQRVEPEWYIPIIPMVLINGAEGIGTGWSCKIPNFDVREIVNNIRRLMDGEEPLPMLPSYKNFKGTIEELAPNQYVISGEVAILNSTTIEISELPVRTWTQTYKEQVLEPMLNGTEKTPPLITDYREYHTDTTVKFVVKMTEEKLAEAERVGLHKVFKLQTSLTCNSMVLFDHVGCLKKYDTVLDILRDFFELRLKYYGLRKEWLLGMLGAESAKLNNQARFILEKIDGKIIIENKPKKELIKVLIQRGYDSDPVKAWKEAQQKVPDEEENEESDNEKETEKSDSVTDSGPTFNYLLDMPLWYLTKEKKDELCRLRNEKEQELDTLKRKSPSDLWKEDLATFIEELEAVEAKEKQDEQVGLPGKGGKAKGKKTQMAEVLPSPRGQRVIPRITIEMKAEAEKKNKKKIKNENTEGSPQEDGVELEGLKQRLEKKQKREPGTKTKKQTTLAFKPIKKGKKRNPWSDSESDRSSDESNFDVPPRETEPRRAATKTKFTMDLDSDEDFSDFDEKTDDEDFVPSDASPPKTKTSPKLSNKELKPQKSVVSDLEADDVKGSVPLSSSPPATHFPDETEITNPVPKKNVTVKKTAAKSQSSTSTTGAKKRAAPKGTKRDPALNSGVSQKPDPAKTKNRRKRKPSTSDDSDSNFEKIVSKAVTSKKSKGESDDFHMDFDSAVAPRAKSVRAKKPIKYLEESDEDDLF

Question: For `CN1c2ccccc2C(=O)N2CCc3c([nH]c4ccccc34)[C@H]21` [EVODIAMINE], which LD50 [1] is on record?
Answer: 77.8 mg/kg

Question: With `CC[n+]1c(-c2ccccc2)c2cc(N)ccc2c2ccc(N)cc21` as the compound, how does the Activity (Nucleic Acid) read?
Answer: Active

Question: Which results are given for `CN1c2ccc(F)cc2C(=O)N2CCc3c([nH]c4ccccc34)C21` (stereo unspecified)?
Answer: GI50 (SAOS-2): 205 µM; GI50 (PC-3): 34.2 µM; inhibition [2]: inactive; inhibition [3]: Active; GI50 (HepG2): 188 µM; GI50 (U2OS): 129 µM; inhibition [4]: Active; GI50 (MDA-MB-435): < 0.003 µM; GI50 (HL-60): < 0.003 µM; TGI (A549 [5]): Active; GI50 (HCT-116): < 0.003 µM; GI50 (PANC-1): 1.7 µM; Activity (Mus musculus): Non-toxic; GI50 (A549 [6]): < 0.003 µM

Question: For `CN1c2ccc(F)cc2C(=O)N2CCc3c([nH]c4ccc(O)cc34)[C@@H]21`, which GI50 (CNE) is on record?
Answer: 5.88 µM

Question: And the GI50 [7]?
Answer: 1.23 µM

Question: What about the GI50 (HCT-116) of the same compound?
Answer: 0.011 µM

Question: What about the GI50 (ZR-75-30) of the same compound?
Answer: 1.75 µM

Question: And the GI50 (A549 [6])?
Answer: 0.0046 µM

Question: What does the source list for `CN1c2ccccc2C(=O)N2CCc3c([nH]c4ccccc34)[C@@H]21` [EVODIAMINE]?
Answer: inhibition [8]: Active; inhibition [3]: inactive; GI50 (MDA-MB-435): 20.2 µM; GI50 (HCT-116): 100 µM; GI50 (A549 [6]): 100 µM
